Source: ChEMBL document CHEMBL4689842, “EUbOPEN Chemogenomics Library wave 1” (2021)
Several values for one entry are separate records, joined by “and”; a condition that tells them apart may be missing. Identical values can stand only once.

System: Fibroblast
Assay: Multiplex assay against human fibroblast
Type: toxicity, cell-based
Outline: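 Live cells were stained at seeding with Hoechst33342, BioTracker Green Microtubule Cytoskeleton Dye, MitoTracker Red and Annexin V Alexa Fluor 680, then imaged on a CQ1 microscope at 37°C and 5% CO2 after compound addition. CellPathfinder machine-learning gating split cells into Hoechst high-intensity objects or normal cells. Normal cells were split into healthy, pyknosed or fragmented nuclei, and pyknosed cells into mitotic or apoptotic. Tubulin, mitochondrial-mass and membrane-permeability phenotypes are per cents of healthy-nucleus cells.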

[1] = 12 h, 10 µM, compound concentration 10 uM, replicate 1
[2] = 12 h, 10 µM, compound concentration 10 uM, replicate 2
[3] = 24 h, 10 µM, compound concentration 10 uM, replicate 1
[4] = 24 h, 10 µM, compound concentration 10 uM, replicate 2
[5] = 12 h, 1 µM, compound concentration 1 uM, replicate 1
[6] = 12 h, 1 µM, compound concentration 1 uM, replicate 2
[7] = 24 h, 1 µM, compound concentration 1 uM, replicate 1
[8] = 24 h, 1 µM, compound concentration 1 uM, replicate 2

Cn1c(-c2csc(C3CCN(CC4=NC5N=CC=CC5N4)CC3)n2)nc2ccccc21 (stereo not given) [BAY-070]
Population Apoptotic (%) [1]: 66% and 86%
Population Fragmented Nuclei (%) [1]: 30% and 26%
Population Healthy Nuclei (%) [1]: 53% and 58%
Population Hoechst High Intensity Objects (%) [1]: 11% and 14%
Population Membrane Permeable-Phenotype (%) [1]: 12% and 9%
Population Mitochondria Different-Phenotype (%) [1]: 4%
Population Mitotic Cells (%) [1]: 33% and 13%
Population Normal (%) [1]: 88% and 85%
Population Pyknosed Nuclei (%) [1]: 15%
Total Cell Count [1]: 238 and 282
Population Fragmented Nuclei (%) [2]: 66% and 53%
Population Healthy Nuclei (%) [2]: 21% and 36%
Population Hoechst High Intensity Objects (%) [2]: 33% and 37%
Population Membrane Permeable-Phenotype (%) [2]: 36% and 29%
Population Normal (%) [2]: 66% and 62%
Population Pyknosed Nuclei (%) [2]: 11% and 10%
Total Cell Count [2]: 77 and 75
Population Apoptotic (%) [3]: 51% and 62%
Population Fragmented Nuclei (%) [3]: 23% and 16%
Population Healthy Nuclei (%) [3]: 61% and 67%
Population Hoechst High Intensity Objects (%) [3]: 10% and 13%
Population Membrane Permeable-Phenotype (%) [3]: 9% and 8%
Population Mitotic Cells (%) [3]: 48% and 37%
Population Normal (%) [3]: 89% and 86%
Population Pyknosed Nuclei (%) [3]: 15% and 16%
Total Cell Count [3]: 222 and 285
Population Fragmented Nuclei (%) [4]: 65% and 57%
Population Healthy Nuclei (%) [4]: 23% and 30%
Population Hoechst High Intensity Objects (%) [4]: 41% and 29%
Population Membrane Permeable-Phenotype (%) [4]: 30% and 22%
Population Mitotic Cells (%) [4]: 100% and 42%
Population Normal (%) [4]: 58% and 70%
Population Pyknosed Nuclei (%) [4]: 11%
Population Tubulin-Different-Phenotype (%) [4]: 40% and 50%
Total Cell Count [4]: 74 and 84

Cc1nc(-c2cn3c(n2)-c2ccc(-c4cnn(C(C)(C)C(N)=O)c4)cc2OCC3)n(C(C)C)n1 [TASELISIB]
Population Apoptotic (%) [5]: 85%
Population Fragmented Nuclei (%) [5]: 29%
Population Healthy Nuclei (%) [5]: 53%
Population Hoechst High Intensity Objects (%) [5]: 12%
Population Membrane Permeable-Phenotype (%) [5]: 7%
Population Mitochondria Different-Phenotype (%) [5]: 6%
Population Mitotic Cells (%) [5]: 14%
Population Normal (%) [5]: 87%
Population Pyknosed Nuclei (%) [5]: 17%
Population Tubulin-Different-Phenotype (%) [5]: 16%
Total Cell Count [5]: 221
Population Apoptotic (%) [6]: 100%
Population Fragmented Nuclei (%) [6]: 61%
Population Healthy Nuclei (%) [6]: 33%
Population Hoechst High Intensity Objects (%) [6]: 30%
Population Membrane Permeable-Phenotype (%) [6]: 15%
Population Mitochondria Different-Phenotype (%) [6]: 10%
Population Mitotic Cells (%) [6]: 0%
Population Normal (%) [6]: 69%
Population Pyknosed Nuclei (%) [6]: 5%
Population Tubulin-Different-Phenotype (%) [6]: 60%
Total Cell Count [6]: 86
Population Apoptotic (%) [1]: 71%
Population Fragmented Nuclei (%) [1]: 25%
Population Healthy Nuclei (%) [1]: 65%
Population Hoechst High Intensity Objects (%) [1]: 11%
Population Membrane Permeable-Phenotype (%) [1]: 7%
Population Mitochondria Different-Phenotype (%) [1]: 2%
Population Mitotic Cells (%) [1]: 28%
Population Normal (%) [1]: 88%
Total Cell Count [1]: 188
Population Apoptotic (%) [2]: 33%
Population Fragmented Nuclei (%) [2]: 47%
Population Healthy Nuclei (%) [2]: 43%
Population Hoechst High Intensity Objects (%) [2]: 30%
Population Membrane Permeable-Phenotype (%) [2]: 13%
Population Mitochondria Different-Phenotype (%) [2]: 13%
Population Mitotic Cells (%) [2]: 66%
Population Normal (%) [2]: 69%
Population Pyknosed Nuclei (%) [2]: 8%
Population Tubulin-Different-Phenotype (%) [2]: 0%
Total Cell Count [2]: 99
Population Apoptotic (%) [7]: 78%
Population Fragmented Nuclei (%) [7]: 32%
Population Healthy Nuclei (%) [7]: 51%
Population Hoechst High Intensity Objects (%) [7]: 14%
Population Membrane Permeable-Phenotype (%) [7]: 5%
Population Mitochondria Different-Phenotype (%) [7]: 7%
Population Mitotic Cells (%) [7]: 21%
Population Normal (%) [7]: 85%
Population Pyknosed Nuclei (%) [7]: 16%
Population Tubulin-Different-Phenotype (%) [7]: 18%
Total Cell Count [7]: 238
Population Apoptotic (%) [8]: 60%
Population Fragmented Nuclei (%) [8]: 62%
Population Healthy Nuclei (%) [8]: 30%
Population Hoechst High Intensity Objects (%) [8]: 27%
Population Membrane Permeable-Phenotype (%) [8]: 14%
Population Mitochondria Different-Phenotype (%) [8]: 0%
Population Mitotic Cells (%) [8]: 40%
Population Normal (%) [8]: 72%
Population Pyknosed Nuclei (%) [8]: 7%
Population Tubulin-Different-Phenotype (%) [8]: 47%
Total Cell Count [8]: 97
Population Apoptotic (%) [3]: 73%
Population Fragmented Nuclei (%) [3]: 23%
Population Healthy Nuclei (%) [3]: 67%
Population Hoechst High Intensity Objects (%) [3]: 13%
Population Membrane Permeable-Phenotype (%) [3]: 6%
Population Mitochondria Different-Phenotype (%) [3]: 2%
Population Mitotic Cells (%) [3]: 26%
Population Normal (%) [3]: 86%
Population Tubulin-Different-Phenotype (%) [3]: 1%
Total Cell Count [3]: 188
Population Apoptotic (%) [4]: 42%
Population Fragmented Nuclei (%) [4]: 38%
Population Healthy Nuclei (%) [4]: 51%
Population Hoechst High Intensity Objects (%) [4]: 22%
Population Membrane Permeable-Phenotype (%) [4]: 10%
Population Mitochondria Different-Phenotype (%) [4]: 15%
Population Mitotic Cells (%) [4]: 57%
Population Normal (%) [4]: 77%
Population Pyknosed Nuclei (%) [4]: 9%
Population Tubulin-Different-Phenotype (%) [4]: 5%
Total Cell Count [4]: 99
